Measurements from ChEMBL document CHEMBL5506039, “Discovery and Optimization of Tambjamines as a Novel Class of Antileishmanial Agents” (J Med Chem, 2024).

What was measured:
[1] = test system: Leishmania mexicana; assay: (§1) Antileishmanial activity against Leishmania mexicana MNYC/BZ/62/M379 amastigotes expressing red-shifted firefly luciferase from integrated ribosomal (28S) RNA locus infected in mouse J774.A1 cells assessed as reduction in parasite survival measured after 96 hrs by luminescence based analysis; assay type: functional, organism-based; conditions: MNYC/BZ/62/M379, J774.A1, 96 h
Outline: (§2)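 J774A.1 macrophages infected with stationary-phase luciferase-expressing promastigotes at 10:1 parasites:macrophage, overnight at 37 °C, 5% CO₂. Non-internalized parasites washed off and 1 × 10⁴ cells/well replated in MEM/10% HI-FBS. Compounds in DMSO added as serial 3-fold dilutions (typically 10 μM–1 nM) for 96 h. Luciferase luminescence read; EC50 from log-transformed sigmoidal variable-slope fit. Mean ± SD of ≥2 independent experiments.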

[2] = Metabolic stability in pre-warmed pooled human liver microsomes assessed as half life at 1 uM measured upto 60 mins by LC-MS analysis; assay type: ADME, Microsome
Outline: (§3)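 Compound at 1 μM final with 0.5 mg/mL pooled human or mouse liver microsomes, 1.3 mM NADP and 3.3 mM MgCl₂ in 100 mM potassium phosphate, pH 7.4. Reaction started with 1 U/mL G6PD at 37 °C with shaking.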

[3] = Cytotoxicity against mouse J774.A1 cells assessed as reduction in cell survival measured after 96 hrs by SYBR Green II dye based analysis; assay type: toxicity
Outline: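 Uninfected J774A.1 macrophages, 1 × 10⁴ cells/well in DMEM/10% HI-FBS, reattached 3 h, then exposed to compounds for 96 h. DNA content read after lysis with SYBR Green II (1:1000 in 1% Triton/PBS), 1 h dark at room temperature, fluorescence Ex 485/Em 535.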

[4] = Metabolic stability in pre-warmed pooled mouse liver microsomes assessed as half life at 1 uM measured upto 60 mins by LC-MS analysis; assay type: ADME, Microsome; outline: as §3
[5] = Cytotoxicity against mouse J774.A1 cells assessed as cell survival at 0.1 uM measured after 96 hrs by SYBR Green II dye based analysis relative to control; assay type: toxicity; conditions: read-out: Survival
Outline: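 Uninfected J774A.1 mouse macrophages were plated at 1 × 10⁴ cells/well in DMEM with 10% heat-inactivated FBS and left 3 h at 37 °C to reattach. Compounds were added from DMSO, and analogues were screened at 0.1 μM. After 96 h at 37 °C in 5% CO₂, medium was removed. SYBR Green II (1:1000 in 1% Triton/PBS) was added for 1 h in the dark at room temperature, and fluorescence was read at Ex 485/Em 535 as a DNA-content measure of viability.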

[6] = test system: Leishmania mexicana; assay: as §1, with “as” for “as reduction in”, “survival at 0.1 uM” for “survival”, “analysis relative to control” for “analysis”; assay type: functional; conditions: MNYC/BZ/62/M379, J774.A1
[7] = Therapeutic index, ratio of EC50 for mouse J774.A1 cells to EC50 for antileishmanial activity against Leishmania mexicana MNYC/BZ/62/M379 amastigotes expressing red-shifted firefly luciferase from integrated ribosomal (28S) RNA locus infected in mouse J774.A1 cells; assay type: toxicity, cell-based; conditions: read-out: TI
[8] = Therapeutic index, ratio of IC50 for human HepG2 cells to EC50 for antileishmanial activity against Leishmania donovani amastigotes expressing red-shifted firefly luciferase from integrated ribosomal (28S) RNA locus infected in mouse J774.A1 cells; assay type: toxicity, cell-based; conditions: read-out: TI
Outline: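 TI computed as HepG2 IC50 divided by L. donovani EC50. HepG2: MTT assay with 48 h exposure to 10–0.15 μg/mL (1.6-fold dilutions), triplicates, sigmoidal variable-slope fit. Amastigotes: J774A.1 macrophages infected with RS-luciferase promastigotes at 10:1, washed after 24 h, then 96 h compound exposure (3-fold dilutions, 10 μM–1 nM) in MEM/10% HI-FBS at 37 °C, 5% CO₂; luciferase readout.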

[9] = test system: Leishmania donovani; assay: Antileishmanial activity against Leishmania donovani amastigotes expressing red-shifted firefly luciferase from integrated ribosomal (28S) RNA locus infected in mouse J774.A1 cells assessed as reduction in parasite growth measured after 96 hrs by luminescence based analysis; assay type: functional, organism-based; conditions: J774.A1, 96 h; outline: as §2
[10] = test system: HepG2; assay: Cytotoxicity against human HepG2 cells assessed as inhibition of cell growth incubated for 48 hrs by MTT assay; assay type: toxicity, cell-based
Outline: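 HepG2 cells, 2.5 × 10⁴/well in supplemented complete MEM, settled overnight at 37 °C, 5% CO₂. Compounds given as 11 duplicate 1.6-fold dilutions, 10 to 0.15 μg/mL, for 48 h. MTT added for 1 h in the dark at room temperature, formazan dissolved in acidified isopropanol, absorbance read. Triplicate runs; IC50 by sigmoidal variable-slope regression.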

| Compound | EC50 [1] [nM] | half-life at 1 µM [2] [min] | EC50 at 96 h [3] [nM] | half-life at 1 µM [4] [min] | viability at 96 h, 0.1 µM [5] [%] | survival at 0.1 µM [6] [%] | selectivity ratio [7] | selectivity ratio [8] | EC50 [9] [nM] | IC50 [10] [nM] |
| --- | --- | --- | --- | --- | --- | --- | --- | --- | --- | --- |
| CCc1c[nH]c(C2=N/C(=C\NC3CCCCCC3)C(C)=C2C)c1.Cl | 117 | > 60 | 1330 | 11 | 63.3 | 23.8 | 11 | – | – | – |
| CCc1c(C)[nH]c(C2=N/C(=C\NC34CC5CC(CC(C5)C3)C4)C(C)=C2C)c1C.Cl | 54 | > 60 | 675 | 29 | 63.5 | 10.7 | 12 | 263 | 81.2 | 21300 |
| Cl.Clc1ccc(OC2=CC(c3ccc[nH]3)=N/C2=C\NC23CC4CC(CC(C4)C2)C3)cc1 | 38.3 | > 60 | 567 | > 60 | 67.1 | 7.16 | 15 | 80 | 181 | 14500 |
| CCC1=C/C(=C\NC23CC4CC(CC(C4)C2)C3)N=C1c1ccc[nH]1 | 37.5 | – | 884 | – | 50 | 11.3 | 24 | 168 | 90.5 | – |
| COC1=CC(c2ccc(-c3ccc(OC)cc3)[nH]2)=N/C1=C\NC1CCCCCC1.Cl | 18.8 | > 60 | 450 | > 60 | 77.3 | -0.02 | 24 | – | – | – |
| COC1=CC(c2ccc[nH]2)=N/C1=C\N[C@H]1CC[C@H](C)CC1.Cl | 40 | 17.3 | 696 | – | 66.6 | 12.4 | 17 | 28 | 122 | 3420 |
| COC1=CC(c2ccc[nH]2)=N/C1=C\Nc1ccc2c(c1)OCCO2.Cl | 32 | > 60 | > 1000 | 15.8 | 77.3 | 9.03 | > 31 | – | – | – |
| COC1=CC(c2ccc[nH]2)=N/C1=C\Nc1ccc(C)cc1.Cl | 41 | 30 | 171 | 28.9 | 50.8 | 5.49 | 4.2 | – | – | – |
| CC1=C/C(=C\NC23CC4CC(CC(C4)C2)C3)N=C1c1ccc[nH]1.Cl | 48 | > 60 | 1130 | – | 86.9 | 15.4 | 24 | 300 | 100 | – |
| COC1=CC(c2ccc[nH]2)=N/C1=C\Nc1ccc(Oc2ccc(C)cc2)cc1 | 93 | > 60 | 2740 | 46.9 | 69.8 | 26 | 29 | 6 | 285 | 1730 |
| COC1=CC(c2ccc[nH]2)=N/C1=C\Nc1ccccc1 | 73 | – | 1040 | – | 72.8 | 14.3 | 14 | – | 226 | – |
| C(/NCC1CCCCCC1)=C1/N=C(c2ccc[nH]2)C2=C1CCCC2.Cl | – | > 60 | – | > 60 | 75 | 16.1 | – | – | – | – |
| C(/NC1CCCCCC1)=C1/N=C(c2ccc[nH]2)C2=C1CCCC2.Cl | 74 | > 60 | 252 | – | 80 | 24.7 | 3.4 | 61 | 101 | 6200 |
| Cl.FC(F)(F)Oc1ccc(C2=CC(c3ccc[nH]3)=N/C2=C\NC23CC4CC(CC(C4)C2)C3)cc1 | 90.5 | > 60 | 908 | > 60 | 70.6 | 39 | 10 | 215 | 398 | 85500 |
| COc1ccc(Oc2ccc(N/C=C3\N=C(c4ccc[nH]4)C4=C3CCCC4)cc2)cc1.Cl | – | > 60 | – | > 60 | 62.5 | 89.8 | – | – | – | – |
| COC1=CC(c2ccc[nH]2)=N/C1=C\N[C@H]1CC[C@H](C(F)(F)F)CC1.Cl | 46.7 | 13 | 1100 | – | 74.4 | 9.48 | 24 | 26 | 198 | 5120 |
| Cl.FC(F)(F)Oc1ccc(OC2=CC(c3ccc[nH]3)=N/C2=C\NC23CC4CC(CC(C4)C2)C3)cc1 | 41 | > 60 | 353 | > 60 | 80.7 | 35.7 | 8.6 | – | – | – |
| COC1=CC(c2ccc[nH]2)=N/C1=C\NCC1CCCCCC1.Cl | 48.5 | 18.6 | > 1000 | – | 72.2 | 5.3 | > 21 | 69 | 88 | 6060 |
| Cc1ccc(Oc2ccc(N/C=C3\N=C(c4ccc[nH]4)C4=C3CCCC4)cc2)cc1.Cl | – | > 60 | – | > 60 | 58.2 | 102 | – | – | – | – |
| CCCCCCN/C=C1\N=C(c2ccc[nH]2)C=C1OC.Cl | 52.5 | 17.1 | > 1000 | – | 127 | 11.1 | > 19 | 226 | 118 | 26700 |
| COC1=CC(c2ccc[nH]2)=N/C1=C\N[C@H]1CC[C@H](NC(=O)OC(C)(C)C)CC1 | 87.7 | 8.45 | 2990 | 9.71 | 51.1 | 28.3 | 34 | – | – | – |
| COC1=CC(c2ccc[nH]2)=N/C1=C\Nc1ccc(Cl)c(Cl)c1.Cl | 100 | 56.2 | > 1000 | – | 67.5 | 23.8 | > 10 | – | – | – |
| COC1=CC(c2ccc[nH]2)=N/C1=C\Nc1cccc(OC(F)(F)F)c1.Cl | 54 | > 60 | 760 | 15.8 | 83.7 | 11.4 | 14 | – | – | – |
| COC1=CC(c2ccc[nH]2)=N/C1=C\Nc1ccc(Oc2ccc(OC)cc2)cc1 | 66 | > 60 | > 1000 | 30.1 | 50.2 | 8.65 | > 15 | – | – | – |
| COC1=CC(c2ccc(Cc3ccc(OC)cc3)[nH]2)=N/C1=C\NC12CC3CC(CC(C3)C1)C2.Cl | 11.3 | > 60 | > 1000 | > 60 | 59.6 | -0.05 | > 88 | – | – | – |
